Test results: ChEMBL document CHEMBL3826876, “Toward the Development of Specific G-Quadruplex Binders: Synthesis, Biophysical, and Biological Studies of New Hydrazone Derivatives” (J Med Chem, 2016)
pIC50: −log10 of the molar value. Activity calls are given as the source filed them. The rule behind the calls is not given here.

What was measured:
[1] = Effect on synthetic c-KIT1 G-quadruplex DNA topology at 4 mol equiv by circular dichroism spectroscopic analysis
Procedure, shortened: (§1)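 CD spectra at 20 °C, 230-360 nm, 3 scans averaged, baseline subtracted; 10 µM G4 or 15 µM duplex in potassium- or lithium-phosphate pH 7.0 buffers with 100 mM KCl (c-kit2, c-myc: 5 mM potassium phosphate, 20 mM KCl); ligand 4 molar equiv added to folded DNA from 6 mM DMSO stock.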

[2] = Binding affinity to synthetic telomere 23 G-quadruplex DNA assessed as change in melting temperature at 4 mol equiv in presence of 100 mM KCl buffer by circular dichroism spectroscopic analysis
Procedure, shortened: (§2)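 CD melting, 20-100 °C at 1 °C/min, signal at 264 (parallel), 290 (antiparallel) or 280 nm (duplex). G4 DNA 10 µM or duplex 15 µM, folded by heating at 90 °C 5 min and slow cooling, in 10 mM potassium phosphate (c-kit1, Tel23, Tel26) or lithium phosphate (Tel23-p, ds12) pH 7.0 with 100 mM KCl. Ligand 4 equiv; Tm by curve fit, ΔTm vs DNA alone; duplicate average.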

[3] = Binding affinity to synthetic telomere 26 G-quadruplex DNA assessed as change in melting temperature at 4 mol equiv in presence of 100 mM KCl buffer by circular dichroism spectroscopic analysis; procedure, shortened: as §2
[4] = Effect on synthetic telomere 23 parallel G-quadruplex DNA topology at 4 mol equiv by circular dichroism spectroscopic analysis; procedure, shortened: as §1
[5] = Binding affinity to 5'-FAM/3'-TAMRA labeled c-KIT2 G-quadruplex DNA (unknown origin) assessed as change in melting temperature at 4:1 ligand:DNA ratio in presence of 20 mM KCl buffer by FRET assay
Procedure, shortened: (§3)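 FRET melting of FAM/TAMRA-labelled G4 oligos (400 nM, annealed 85 °C 10 min) with ligand at 4 equiv, same buffers as CD (20 mM KCl for c-kit2 and c-myc; 100 mM KCl for telomeric parallel form, annealed at high concentration). Excitation 450-495 nm, emission 515-545 nm, read every 0.5 °C over 30-100 °C; ΔTm by curve fit; duplicate runs averaged.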

[6] = Effect on synthetic telomere 23 G-quadruplex DNA topology at 4 mol equiv by circular dichroism spectroscopic analysis; procedure, shortened: as §1
[7] = Effect on synthetic telomere 26 G-quadruplex DNA topology at 4 mol equiv by circular dichroism spectroscopic analysis; procedure, shortened: as §1
[8] = Binding affinity to synthetic c-KIT2 G-quadruplex DNA assessed as increase in thermal stability in presence of 20 mM KCl buffer by circular dichroism spectroscopic analysis
Procedure, shortened: (§4)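 CD melting in 5 mM potassium phosphate, 20 mM KCl, 10 µM folded G4, heated 20-100 °C at 1 °C/min; ligand:DNA ratios 1:1, 2:1 and 4:1 compared; Tm from curve fit.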

[9] = Induction of parallel G-quadruplex formation in synthetic unfolded c-KIT2 DNA assessed as increase in molar ellipticity after 10 mins in absence of metal cation by circular dichroism titration method
Procedure, shortened: (§5)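 CD titration without metal ions: unfolded oligonucleotide 12-15 µM in 50 mM Tris; ligand added in 0.5 equiv steps, spectrum recorded 10 min after each addition at 20 °C, 230-360 nm, 3 scans averaged.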

[10] = Binding affinity to synthetic c-KIT2 G-quadruplex DNA assessed as change in melting temperature at 4 mol equiv in presence of 20 mM KCl buffer by circular dichroism spectroscopic analysis
Procedure, shortened: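 CD melting as for other targets (20-100 °C, 1 °C/min, 10 µM folded G4, ligand 4 equiv), but in 5 mM potassium phosphate with 20 mM KCl; c-kit2 read at 264 nm as parallel G4. ΔTm from fitted Tm, duplicate average.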

[11] = Effect on preformed synthetic c-MYC parallel G-quadruplex DNA topology in tris buffer after 10 mins by circular dichroism titration method
[12] = Binding affinity to human 5'-FAM/3'-TAMRA labeled telomere 21 parallel G-quadruplex DNA (unknown origin) assessed as change in melting temperature at 4:1 ligand:DNA ratio in presence of 100 mM KCl buffer by FRET assay; procedure, shortened: as §3
[13] = Induction of G-quadruplex formation in synthetic unfolded telomere 23 DNA assessed as increase in molar ellipticity after 10 mins in absence of metal cation by circular dichroism titration method; procedure, shortened: as §5
[14] = Binding affinity to synthetic self-complementary DNA 12-mer duplex assessed as change in melting temperature at 4 mol equiv in presence of 100 mM KCl buffer by circular dichroism spectroscopic analysis; procedure, shortened: as §2
[15] = Binding affinity to synthetic telomere 23 parallel G-quadruplex DNA assessed as change in melting temperature at 4 mol equiv in presence of 100 mM KCl buffer by circular dichroism spectroscopic analysis; procedure, shortened: as §2
[16] = Induction of parallel G-quadruplex formation in synthetic unfolded c-KIT1 DNA assessed as increase in molar ellipticity after 10 mins by in absence of metal cation circular dichroism titration method; procedure, shortened: as §5
[17] = Binding affinity to 5'-FAM/3'-TAMRA labeled c-MYC G-quadruplex DNA (unknown origin) assessed as change in melting temperature at 4:1 ligand:DNA ratio in presence of 20 mM KCl buffer by FRET assay; procedure, shortened: as §3
[18] = Effect on synthetic c-MYC G-quadruplex DNA topology at 4 mol equiv by circular dichroism spectroscopic analysis; procedure, shortened: as §1
[19] = Binding affinity to synthetic c-MYC G-quadruplex DNA assessed as change in melting temperature at 4 mol equiv in presence of 20 mM KCl buffer by circular dichroism spectroscopic analysis
[20] = Effect on synthetic c-KIT2 G-quadruplex DNA topology at 4 mol equiv by circular dichroism spectroscopic analysis; procedure, shortened: as §1
[21] = Effect on synthetic self-complementary DNA 12-mer duplex topology at 4 mol equiv in presence of K+ ions by circular dichroism spectroscopic analysis; procedure, shortened: as §1
[22] = species: Homo sapiens; assay: Binding affinity to human 5'-FAM/3'-TAMRA labeled telomere 21 G-quadruplex DNA assessed as increase in melting temperature by FRET assay
Procedure, shortened: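 FRET melting screen in 60 mM potassium cacodylate pH 7.4, labelled probe 400 nM annealed at 85 °C for 10 min; ligands at various concentrations up to 20 µM, diluted from 10 mM DMSO stock via 10 mM HCl. Excitation 450-495 nm, emission 515-545 nm, 30-100 °C in 0.5 °C steps with 30 s hold; ΔTm by curve fitting, triplicate.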

[23] = Binding affinity to synthetic c-KIT1 G-quadruplex DNA assessed as change in melting temperature at 4 mol equiv in presence of 100 mM KCl buffer by circular dichroism spectroscopic analysis; procedure, shortened: as §2
[24] = tested on: U2OS; assay: Stabilization of nuclear G-quadruplex DNA in human U2OS cells at 10 uM after 24 hrs by DAPI staining based immunofluorescence assay; type: cell-based
Procedure, shortened: (§6)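 U2OS seeded at 100000 cells/ml, treated 24 h after seeding for 24 h; fixed methanol:acetic acid 3:1, 0.1% Triton X-100, 2% milk block. Stained with in-house His-purified BG4, anti-FLAG, Alexa 488 anti-rabbit; nuclei DAPI. Per-cell signal as corrected total cell fluorescence; Student's t test.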

[25] = tested on: U2OS; assay: Cytotoxicity against human U2OS cells assessed as cell death after 24 hrs by FACS analysis; type: cell-based
[26] = tested on: U2OS; assay: Cytotoxicity against human U2OS cells assessed as cell death after 24 hrs by microscopic analysis; type: cell-based
[27] = tested on: U2OS; assay: Cytotoxicity against human U2OS cells assessed as cell killing after 1 hr by MTT assay; type: functional, cell-based
Procedure, shortened: (§7)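 U2OS and HCT116 in DMEM with 10% FBS, 1% L-glutamine, seeded at 40000 cells/ml; 24 h later exposed for 1 h or 24 h, then drug-free medium 1-2 days. MTT 1 h at 37 °C, DMSO solubilisation, absorbance 595 nm. IC50 by linear regression; two independent experiments in triplicate, mean ± SE.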

[28] = tested on: U2OS; assay: Cytotoxicity against human U2OS cells assessed as cell killing after 24 hrs by MTT assay; type: functional, cell-based; procedure, shortened: as §7
[29] = Cytotoxicity against human HCT116 cells assessed as cell killing after 1 hr by MTT assay; type: functional, cell-based; conditions: HCT-116, 1 h; procedure, shortened: as §7
[30] = Cytotoxicity against human HCT116 cells assessed as cell killing after 24 hrs by MTT assay; type: functional, cell-based; conditions: HCT-116, 24 h; procedure, shortened: as §7
[31] = tested on: U2OS; assay: Stabilization of nuclear G-quadruplex DNA in human U2OS cells at 2 to 10 uM after 24 hrs by DAPI staining based immunofluorescence assay; type: cell-based; procedure, shortened: as §6
[32] = Binding affinity to synthetic c-MYC G-quadruplex DNA assessed as increase in thermal stability in presence of 20 mM KCl buffer by circular dichroism spectroscopic analysis; procedure, shortened: as §4

Structure (SMILES)	Activity [1]	ΔTm [2] [°C]	ΔTm [3] [°C]	Activity [4]	ΔTm [5] [°C]	Activity [6]	Activity [7]	Activity [8]	Activity [9]	ΔTm [10] [°C]	Activity [11]	ΔTm [12] [°C]	ΔTm [14] [°C]	ΔTm [15] [°C]	Activity [18]	ΔTm [19] [°C]	Activity [20]	Activity [21]	Activity [22]	ΔTm [23] [°C]	further results
N=C(N)N/N=C/c1c(-c2ccsc2)nc2n1ccc1nc(-c3ccsc3)c(/C=N/NC(=N)N)n12	inactive	-4.9	-6.5	inactive	> 20	inactive	inactive	Dose-dependent effect	Active	> 20	inactive	> 20	3.5	> 20	inactive	> 20	inactive	inactive	Active	> 15	Activity [13]: inactive; Activity [16]: Dose-dependent effect; ΔTm [17]: > 20 °C
N=C(N)N/N=C/c1c(-c2ccccc2)nc2ccn3c(/C=N/N=C(N)N)c(-c4ccccc4)nc3n12	inactive	-10	-4.5	inactive		inactive	inactive			> 20			0.1	> 20	inactive	> 20	inactive	inactive	Active	> 15	Activity [24]: Active
Cl.Cl.N=C(N)N/N=C/c1c(-c2ccccc2)nc2n1ccc1nc(-c3ccccc3)c(/C=N/NC(=N)N)n12																					Activity [25]: Non-toxic; Activity [26]: Non-toxic; pIC50 [27]: 4.00; pIC50 [28]: 4.80; pIC50 [29]: 4.46; pIC50 [30]: 5.29
O=Cc1c(-c2ccccc2)nc2n1ccc1nc(-c3ccccc3)c(C=O)n12																					Activity [31]: inactive; pIC50 [27]: 4.34; pIC50 [28]: 5.04; pIC50 [29]: 4.77; pIC50 [30]: 5.39
C(=N\NC1=NCCN1)/c1c(-c2ccccc2)nc2n1ccc1nc(-c3ccccc3)c(/C=N/NC3=NCCN3)n12	inactive	-14	-8.9	inactive	> 20	inactive	inactive	Dose-dependent effect	Active	> 20	inactive	> 15	1.3	10.8	inactive	> 15	inactive	inactive	Active	1.6	Activity [13]: inactive; Activity [16]: Dose-dependent effect; ΔTm [17]: > 15 °C; Activity [32]: Dose-dependent effect
